In ChEMBL document CHEMBL5360579, “Exploring the anticancer activity and the mechanism of action of pyrrolomycins F obtained by microwave-assisted total synthesis” (Eur J Med Chem, 2023):
pIC50: −log10 of the molar value. Active and inactive are the calls of the source. The rule behind the calls is not given here.

Experiments:
MCF7 [1] = test: Induction of morphological changes in human MCF7 cells assessed as appearance of filamentous protrusions at 1 uM incubated for 48 hrs by inverted phase-contrast microscopic analysis; assay type: functional, cell-based
HCT-116 [2] = test: Induction of cell death in human HCT-116 cells assessed as membrane blebbing at 0.5 uM incubated for 48 hrs by acridine orange and ethidium bromide staining based fluorescence microscopic analysis; assay type: functional
Method in brief: (§1)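 HCT116 on coverslips (5×10^4 cells/well), 24 h attachment, then exposed 48 h to 0.5 µM. PBS-washed and stained a few minutes with a 1:1 mix of acridine orange (100 µg/mL) and ethidium bromide (100 µg/mL). Viewed at once by fluorescence microscopy at 640X, scoring green vs orange nuclei and punctate cytoplasmic staining.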

HCT-116 [3] = test: Induction of cell death in human HCT-116 cells assessed as effect on Bcl2 protein expression at 0.5 uM incubated for 48 hrs by Western blot analysis; assay type: functional, cell-based
HCT-116 [4] = test: Upregulation of cofilin protein expression in human HCT-116 cells at 0.5 uM incubated for 48 hrs by Western blot analysis; assay type: functional, cell-based
HCT-116 [5] = test: Induction of morphological changes in human HCT-116 cells assessed as appearance of filamentous protrusions at 0.5 uM incubated for 48 hrs by inverted phase-contrast microscopic analysis; assay type: functional, cell-based
HCT-116 [6] = test: Inhibition of epithelial mesenchymal transition in human HCT-116 cells assessed as effect on vimentin protein expression at 0.5 uM incubated for 48 hrs by Western blot analysis; assay type: functional, cell-based
MCF7 [7] = test: Cytotoxicity against human MCF7 cells assessed as inhibition of cell proliferation incubated for 48 hrs by MTT assay; assay type: functional, cell-based; details: MCF7, 48 h
Method in brief: (§2)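 Cells kept in DMEM with 10% heat-inactivated FBS, penicillin/streptomycin, 37 °C, 5% CO2. Plated at 5×10^3 cells/well and left 24 h, then exposed 48 h to 80, 20, 5, 1.25, 0.31 and 0.078 µM (diluted from 5 mM DMSO stocks). MTT added for 2 h at 37 °C, formazan dissolved in DMSO, A570 read. Blank subtracted, viability taken relative to untreated cells. IC50 from a sigmoidal fit of % inhibition vs log concentration. Three experiments, each in triplicate.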

HCT-116 [8] = test: Induction of morphological changes in human HCT-116 cells assessed as tunneling nanotubes formation at 0.5 uM incubated for 48 hrs by scanning electron microscopic analysis; assay type: functional, cell-based
Method in brief: (§3)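 HCT116 on coverslips, treated 48 h at 0.5 µM. Coverslips rinsed in PBS pH 7.4, fixed in 4% glutaraldehyde for 30 min at 4 °C, then imaged by scanning electron microscopy at 5000X and 20000X.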

HCT-116 [9] = test: Induction of morphological changes in human HCT-116 cells assessed as appearance of flattened cells at 0.5 uM incubated for 48 hrs by inverted phase-contrast microscopic analysis; assay type: functional, cell-based
HCT-116 [10] = test: Induction of autophagy in human HCT-116 cells assessed as effect on Beclin-1 protein expression at 0.5 uM incubated for 48 hrs by Western blot analysis; assay type: functional, cell-based
TERT-RPE1 = test: Induction of morphological changes in hTERT-RPE1 cells at 5 uM incubated for 48 hrs by inverted phase-contrast microscopic analysis; assay type: toxicity, cell-based; details: human, tert-rpe1, 48 h
HCT-116 [11] = test: Induction of morphological changes in human HCT-116 cells assessed as increase in number of prominent vacuoles at 0.5 uM incubated for 48 hrs by inverted phase-contrast microscopic analysis; assay type: functional, cell-based
HCT-116 [12] = test: Induction of cell death in human HCT-116 cells assessed as appearance of acidic vesicular organelles by measuring bright punctate dots in cytoplasm at 0.5 uM incubated for 48 hrs by acridine orange and ethidium bromide staining based fluorescence microscopic analysis; assay type: functional; method in brief: as §1
HCT-116 [13] = test: Induction of morphological changes in human HCT-116 cells assessed as appearance of actin rich long elongations at 0.5 uM incubated for 48 hrs by rhodamine-phalloidin staining based fluorescence microscopic analysis; assay type: functional, cell-based
Method in brief: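 HCT116 on coverslips, treated 48 h at 0.5 µM. Fixed in cold methanol 15 min, permeabilized 15 min in 0.1% Triton X-100/PBS. Stained with 0.165 µM rhodamine-phalloidin for 40 min in the dark at room temperature. Imaged at 640X.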

[14] = Selectivity index, ratio of IC50 for hTERT-RPE1 cells to IC50 for human MCF7 cells; assay type: toxicity; details: hTERT-RPE1 cells versus MCF7 cells, read-out: Ratio IC50
Method in brief: (§4)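 Ratio of the hTERT-RPE-1 MTT IC50 to the IC50 in HCT116 or MCF-7. Each IC50 comes from a 48 h MTT assay (0.078–80 µM, sigmoidal fit), three experiments in triplicate.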

HCT-116 [15] = test: Induction of cell death in human HCT-116 cells assessed as increase in orange fluorescence at 0.5 uM incubated for 48 hrs by acridine orange and ethidium bromide staining based fluorescence microscopic analysis; assay type: functional; method in brief: as §1
HCT-116 [16] = test: Cytotoxicity against human HCT-116 cells assessed as inhibition of cell proliferation incubated for 48 hrs by MTT assay; assay type: functional, cell-based; details: HCT-116, 48 h; method in brief: as §2
HCT-116 [17] = test: Induction of morphological changes in human HCT-116 cells assessed as development of long elongations from filamentous protrusions resembling filopodia at 0.5 uM incubated for 48 hrs by inverted phase-contrast microscopic analysis; assay type: functional, cell-based
HCT-116 [18] = test: Inhibition of epithelial mesenchymal transition in human HCT-116 cells assessed as effect on E-cadherin protein expression at 0.5 uM incubated for 48 hrs by Western blot analysis; assay type: functional, cell-based
HCT-116 [19] = test: Induction of apoptosis in human HCT-116 cells assessed as nuclear fragmentation at 0.5 uM incubated for 48 hrs by Hoechst 33342 staining based analysis; assay type: functional, cell-based
Method in brief: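 HCT116 on coverslips at 5×10^4 cells/well, treated 48 h at 0.5 µM after 24 h attachment. PBS-washed, stained 10 min with Hoechst 33342 (final 1 µg/ml). Nuclei inspected at once by fluorescence microscopy at 640X for chromatin condensation and nuclear fragmentation.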

HCT-116 [20] = test: Induction of morphological changes in human HCT-116 cells assessed as alteration in intercellular adhesion at 0.5 uM incubated for 48 hrs by scanning electron microscopic analysis; assay type: functional, cell-based; method in brief: as §3
HCT-116 [21] = test: Induction of morphological changes in human HCT-116 cells assessed as appearance of flattened cells at 0.5 uM incubated for 48 hrs by scanning electron microscopic analysis; assay type: functional, cell-based; method in brief: as §3
HCT-116 [22] = test: Induction of cell death in human HCT-116 cells assessed as chromatin condensation at 0.5 uM incubated for 48 hrs by acridine orange and ethidium bromide staining based fluorescence microscopic analysis; assay type: functional; method in brief: as §1
HCT-116 [23] = test: Induction of morphological changes in human HCT-116 cells assessed as intensive membrane ruffling and blebbing at 0.5 uM incubated for 48 hrs by scanning electron microscopic analysis; assay type: functional, cell-based; method in brief: as §3
[24] = Selectivity index, ratio of IC50 for hTERT-RPE1 cells to IC50 for human HCT-116 cells; assay type: toxicity; details: hTERT-RPE1 cells versus HCT-116 cells, read-out: Ratio IC50; method in brief: as §4
MCF7 [25] = test: Induction of morphological changes in human MCF7 cells assessed as reduction in cell clumps at 1 uM incubated for 48 hrs by inverted phase-contrast microscopic analysis; assay type: functional, cell-based
MCF7 [26] = test: Induction of morphological changes in human MCF7 cells assessed as appearance of flattened cells at 1 uM incubated for 48 hrs by inverted phase-contrast microscopic analysis; assay type: functional, cell-based

Compound: O=C(c1cc(Br)ccc1O)c1[nH]c(Cl)c(Cl)c1Br
- Activity (MCF7 [1]): Active
- Activity (HCT-116 [2]): Active
- Activity (HCT-116 [3]): Active
- Activity (HCT-116 [4]): Active
- Activity (HCT-116 [5]): Active
- inhibition (HCT-116 [6]): inactive
- pIC50 (MCF7 [7]): 5.92
- Activity (HCT-116 [8]): Active
- Activity (HCT-116 [9]): Active
- Activity (HCT-116 [10]): Active
- Activity (TERT-RPE1): Non-Toxic
- Activity (HCT-116 [11]): Active
- Activity (HCT-116 [12]): Active
- Activity (HCT-116 [13]): Active
- selectivity ratio [14]: ~100
- Activity (HCT-116 [15]): Active
- pIC50 (HCT-116 [16]): 6.06
- Activity (HCT-116 [17]): Active
- inhibition (HCT-116 [18]): inactive
- Activity (HCT-116 [19]): inactive
- Activity (HCT-116 [20]): Active
- Activity (HCT-116 [21]): Active
- Activity (HCT-116 [22]): inactive
- Activity (HCT-116 [23]): Active
- selectivity ratio [24]: ~100
- Activity (MCF7 [25]): Active
- Activity (MCF7 [26]): Active

Compound: O=C(c1cc(Br)ccc1O)c1[nH]c(Br)c(Cl)c1Br
- Activity (MCF7 [1]): Active
- Activity (HCT-116 [2]): Active
- Activity (HCT-116 [3]): Active
- Activity (HCT-116 [4]): Active
- Activity (HCT-116 [5]): Active
- inhibition (HCT-116 [6]): inactive
- pIC50 (MCF7 [7]): 6.14
- Activity (HCT-116 [8]): Active
- Activity (HCT-116 [9]): Active
- Activity (HCT-116 [10]): Active
- Activity (TERT-RPE1): Non-Toxic
- Activity (HCT-116 [11]): Active
- Activity (HCT-116 [12]): Active
- Activity (HCT-116 [13]): Active
- selectivity ratio [14]: ~100
- Activity (HCT-116 [15]): Active
- pIC50 (HCT-116 [16]): 6.31
- Activity (HCT-116 [17]): Active
- inhibition (HCT-116 [18]): inactive
- Activity (HCT-116 [19]): inactive
- Activity (HCT-116 [20]): Active
- Activity (HCT-116 [21]): Active
- Activity (HCT-116 [22]): inactive
- Activity (HCT-116 [23]): Active
- selectivity ratio [24]: ~100
- Activity (MCF7 [25]): Active
- Activity (MCF7 [26]): Active

Compound: O=C(c1cc(Br)ccc1O)c1[nH]c(Br)c(Br)c1Br
- Activity (MCF7 [1]): Active
- Activity (HCT-116 [2]): Active
- Activity (HCT-116 [3]): Active
- Activity (HCT-116 [4]): Active
- Activity (HCT-116 [5]): Active
- inhibition (HCT-116 [6]): inactive
- pIC50 (MCF7 [7]): 6.21
- Activity (HCT-116 [8]): Active
- Activity (HCT-116 [9]): Active
- Activity (HCT-116 [10]): Active
- Activity (TERT-RPE1): Non-Toxic
- Activity (HCT-116 [11]): Active
- Activity (HCT-116 [12]): Active
- Activity (HCT-116 [13]): Active
- selectivity ratio [14]: ~100
- Activity (HCT-116 [15]): Active
- pIC50 (HCT-116 [16]): 6.46
- Activity (HCT-116 [17]): Active
- inhibition (HCT-116 [18]): inactive
- Activity (HCT-116 [19]): inactive
- Activity (HCT-116 [20]): Active
- Activity (HCT-116 [21]): Active
- Activity (HCT-116 [22]): inactive
- Activity (HCT-116 [23]): Active
- selectivity ratio [24]: ~100
- Activity (MCF7 [25]): Active
- Activity (MCF7 [26]): Active

Compound: O=C(c1cc(Br)cc(Br)c1O)c1[nH]c(Br)c(Br)c1Br
- Activity (MCF7 [1]): Active
- Activity (HCT-116 [2]): Active
- Activity (HCT-116 [3]): Active
- Activity (HCT-116 [4]): Active
- Activity (HCT-116 [5]): Active
- inhibition (HCT-116 [6]): inactive
- pIC50 (MCF7 [7]): 5.92
- Activity (HCT-116 [8]): Active
- Activity (HCT-116 [9]): Active
- Activity (TERT-RPE1): Non-Toxic
- Activity (HCT-116 [11]): Active
- Activity (HCT-116 [12]): Active
- Activity (HCT-116 [13]): Active
- Activity (HCT-116 [15]): Active
- pIC50 (HCT-116 [16]): 5.89
- Activity (HCT-116 [17]): Active
- inhibition (HCT-116 [18]): inactive
- Activity (HCT-116 [19]): inactive
- Activity (HCT-116 [20]): Active
- Activity (HCT-116 [21]): Active
- Activity (HCT-116 [22]): inactive
- Activity (HCT-116 [23]): Active
- Activity (MCF7 [25]): Active
- Activity (MCF7 [26]): Active

Compound: O=C(c1cc(Br)ccc1O)c1[nH]c(Cl)c(Br)c1Br
- Activity (MCF7 [1]): Active
- Activity (HCT-116 [2]): Active
- Activity (HCT-116 [3]): Active
- Activity (HCT-116 [4]): Active
- Activity (HCT-116 [5]): Active
- inhibition (HCT-116 [6]): inactive
- pIC50 (MCF7 [7]): 6.19
- Activity (HCT-116 [8]): Active
- Activity (HCT-116 [9]): Active
- Activity (HCT-116 [10]): Active
- Activity (TERT-RPE1): Non-Toxic
- Activity (HCT-116 [11]): Active
- Activity (HCT-116 [12]): Active
- Activity (HCT-116 [13]): Active
- selectivity ratio [14]: ~100
- Activity (HCT-116 [15]): Active
- pIC50 (HCT-116 [16]): 6.39
- Activity (HCT-116 [17]): Active
- inhibition (HCT-116 [18]): inactive
- Activity (HCT-116 [19]): inactive
- Activity (HCT-116 [20]): Active
- Activity (HCT-116 [21]): Active
- Activity (HCT-116 [22]): inactive
- Activity (HCT-116 [23]): Active
- selectivity ratio [24]: ~100
- Activity (MCF7 [25]): Active
- Activity (MCF7 [26]): Active
